Measurements: ChEMBL document CHEMBL1145212, “Fluorinated diaryl sulfides as serotonin transporter ligands: synthesis, structure-activity relationship study, and in vivo evaluation of fluorine-18-labeled compounds as PET imaging agents” (J Med Chem, 2005)

Tests used:
[1] = target: Sodium-dependent serotonin transporter (Rattus norvegicus) (UniProt P31652); assay: Specific binding in rat hypothalamus at 10 min postinjection in vivo; format: functional, organism-based; details: tested as the 18F-labelled form
Outline: (§1)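 Male Sprague-Dawley rats, n=3 per time point, received about 20 µCi of F-18 radioligand in saline iv by tail vein and were killed at 10–120 min. %ID/g was measured with decay and tail-residual correction. Hypothalamic specific binding = (%ID/g hypothalamus − %ID/g cerebellum)/%ID/g cerebellum; mean ± SD.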

[2] = target: Sodium-dependent serotonin transporter (Rattus norvegicus) (UniProt P31652); assay: Specific binding in rat hypothalamus at 90 min postinjection in vivo; format: functional, organism-based; details: tested as the 18F-labelled form; outline: as §1
[3] = target: Sodium-dependent serotonin transporter (Rattus norvegicus) (UniProt P31652); assay: Specific binding of [18F]AFA in rat hypothalamus after GBR-12935 treatment; n=3; format: functional, tissue-based; details: tested as the 18F-labelled form
Outline: (§2)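 Rats, three per group, were pretreated iv with blocker at 2 mg/kg in saline, or with saline as control, 10–15 min before tail-vein F-18 radioligand (about 20 µCi). Killed at 60 min and regional %ID/g determined. Specific binding = (region activity − cerebellum activity)/cerebellum activity; mean ± SD.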

[4] = target: Sodium-dependent serotonin transporter (Rattus norvegicus) (UniProt P31652); assay: Specific binding of [18F]-AFA in rat striatum after nisoxetine treatment; n=3; format: functional, tissue-based; details: tested as the 18F-labelled form; outline: as §2
[5] = target: Sodium-dependent serotonin transporter (Rattus norvegicus) (UniProt P31652); assay: Specific binding of [18F]AFA in rat striatum after GBR-12935 treatment; n=3; format: functional, tissue-based; details: tested as the 18F-labelled form; outline: as §2
[6] = species on record: Rattus norvegicus; assay: Regional uptake of [18F]-AFA in blood of rat pretreated with compound GBR-12935; n=3; format: functional, organism-based; details: tested as the 18F-labelled form
Outline: (§3)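 Male Sprague-Dawley rats, three per group, received blocker (2 mg/kg iv in saline) or saline only (controls) 10–15 min before about 20 µCi of tail-vein F-18 radioligand. Killed 60 min after tracer. Blood and brain regions weighed and gamma-counted. %ID/g was decay- and tail-corrected; mean ± SD.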

[7] = target: Sodium-dependent serotonin transporter (Rattus norvegicus) (UniProt P31652); assay: Specific binding of [18F]AFA in rat hippocampus after citalopram treatment; n=3; format: functional, tissue-based; details: tested as the 18F-labelled form; outline: as §2
[8] = species on record: Rattus norvegicus; assay: Regional uptake of [18F]AFA in striatum of rat pretreated with compound citalopram; n=3; format: functional, organism-based; details: tested as the 18F-labelled form; outline: as §3
[9] = target: Sodium-dependent serotonin transporter (Rattus norvegicus) (UniProt P31652); assay: Specific binding of [18F]AFA in rat frontal cortex after GBR-12935 treatment; n=3; format: functional, tissue-based; details: tested as the 18F-labelled form; outline: as §2
[10] = species on record: Rattus norvegicus; assay: Regional uptake of [18F]AFA in frontal cortex of rat pretreated with compound nisoxetine; n=3; format: functional, organism-based; details: tested as the 18F-labelled form; outline: as §3
[11] = species on record: Rattus norvegicus; assay: Regional uptake of [18F]AFA in hippocampus of rat pretreated with compound citalopram; n=3; format: functional, organism-based; details: tested as the 18F-labelled form; outline: as §3
[12] = species on record: Rattus norvegicus; assay: Regional uptake of [18F]AFA in hippocampus of rat pretreated with compound 7e; n=3; format: functional, organism-based; details: tested as the 18F-labelled form
[13] = species on record: Rattus norvegicus; assay: Regional uptake of [18F]AFA in blood of rat pretreated with compound nisoxetine; n=3; format: functional, organism-based; details: tested as the 18F-labelled form; outline: as §3
[14] = species on record: Rattus norvegicus; assay: Regional uptake of [18F]AFA in striatum of rat pretreated with compound nisoxetine; n=3; format: functional, organism-based; details: tested as the 18F-labelled form; outline: as §3
[15] = target: Sodium-dependent serotonin transporter (Rattus norvegicus) (UniProt P31652); assay: Specific binding of [18F]AFA in rat frontal cortex after citalopram treatment; n=3; format: functional, tissue-based; details: tested as the 18F-labelled form; outline: as §2
[16] = target: Sodium-dependent serotonin transporter (Rattus norvegicus) (UniProt P31652); assay: Specific binding of [18F]AFA in rat hypothalamus after nisoxetine treatment; n=3; format: functional, tissue-based; details: tested as the 18F-labelled form; outline: as §2
[17] = target: Sodium-dependent serotonin transporter (Rattus norvegicus) (UniProt P31652); assay: Specific binding of [18F]AFA in rat thalamus after citalopram treatment; n=3; format: functional, tissue-based; details: tested as the 18F-labelled form; outline: as §2
[18] = target: Sodium-dependent serotonin transporter (Rattus norvegicus) (UniProt P31652); assay: Specific binding of [18F]AFA in rat thalamus after nisoxetine treatment; n=3; format: functional, tissue-based; details: tested as the 18F-labelled form; outline: as §2
[19] = target: Sodium-dependent serotonin transporter (Rattus norvegicus) (UniProt P31652); assay: Specific binding in rat hypothalamus at 120 min postinjection in vivo; format: functional, organism-based; details: tested as the 18F-labelled form; outline: as §1
[20] = target: Sodium-dependent serotonin transporter (Rattus norvegicus) (UniProt P31652); assay: Specific binding of [18F]AFA in rat frontal cortex after nisoxetine treatment; n=3; format: functional, tissue-based; details: tested as the 18F-labelled form; outline: as §2
[21] = species on record: Rattus norvegicus; assay: Regional uptake of [18F]AFA in cerebellum of rat pretreated with compound nisoxetine; n=3; format: functional, organism-based; details: tested as the 18F-labelled form; outline: as §3
[22] = species on record: Rattus norvegicus; assay: Regional uptake of [18F]AFA in thalamus of rat pretreated with compound nisoxetine; n=3; format: functional, organism-based; details: tested as the 18F-labelled form; outline: as §3
[23] = species on record: Rattus norvegicus; assay: Regional uptake of [18F]-AFA in blood of rat pretreated with compound citalopram; n=3; format: functional, organism-based; details: tested as the 18F-labelled form; outline: as §3
[24] = target: Sodium-dependent serotonin transporter (Rattus norvegicus) (UniProt P31652); assay: Specific binding of [18F]-AFA in rat striatum after citalopram treatment; n=3; format: functional, tissue-based; details: tested as the 18F-labelled form; outline: as §2
[25] = species on record: Rattus norvegicus; assay: Regional uptake of [18F]AFA in hypothalamus of rat pretreated with compound GBR-12935; n=3; format: functional, organism-based; details: tested as the 18F-labelled form; outline: as §3
[26] = species on record: Rattus norvegicus; assay: Regional uptake of [18F]AFA in cerebellum of rat pretreated with compound 7e; n=3; format: functional, organism-based; details: tested as the 18F-labelled form
[27] = target: Sodium-dependent serotonin transporter (Rattus norvegicus) (UniProt P31652); assay: Specific binding of [18F]AFA in rat hippocampus after nisoxetine treatment; n=3; format: functional, tissue-based; details: tested as the 18F-labelled form; outline: as §2
[28] = species on record: Rattus norvegicus; assay: Regional uptake of [18F]AFA in frontal cortex of rat pretreated with compound 7e; n=3; format: functional, organism-based; details: tested as the 18F-labelled form
[29] = species on record: Rattus norvegicus; assay: Regional uptake of [18F]AFA in frontal cortex of rat pretreated with compound GBR-12935; n=3; format: functional, organism-based; details: tested as the 18F-labelled form; outline: as §3
[30] = species on record: Rattus norvegicus; assay: Regional uptake of [18F]-AFA in striatum of rat pretreated with compound GBR-12935; n=3; format: functional, organism-based; details: tested as the 18F-labelled form; outline: as §3
[31] = target: Sodium-dependent serotonin transporter (Rattus norvegicus) (UniProt P31652); assay: Specific binding of [18F]AFA in rat thalamus after GBR-12935 treatment; n=3; format: functional, tissue-based; details: tested as the 18F-labelled form; outline: as §2
[32] = species on record: Rattus norvegicus; assay: Regional uptake of [18F]AFA in hypothalamus of rat pretreated with compound 7e; n=3; format: functional, organism-based; details: tested as the 18F-labelled form
[33] = species on record: Rattus norvegicus; assay: Regional uptake of [18F]AFA in thalamus of rat pretreated with compound GBR-12935; n=3; format: functional, organism-based; details: tested as the 18F-labelled form; outline: as §3
[34] = species on record: Rattus norvegicus; assay: Regional uptake of [18F]AFA in thalamus of rat pretreated with compound 7e; n=3; format: functional, organism-based; details: tested as the 18F-labelled form
[35] = species on record: Rattus norvegicus; assay: Regional uptake of [18F]-AFA in striatum of rat pretreated with compound 7e; n=3; format: functional, organism-based; details: tested as the 18F-labelled form
[36] = species on record: Rattus norvegicus; assay: Regional uptake of [18F]AFA in thalamus of rat pretreated with compound citalopram; n=3; format: functional, organism-based; details: tested as the 18F-labelled form; outline: as §3
[37] = target: Sodium-dependent serotonin transporter (Rattus norvegicus) (UniProt P31652); assay: Specific binding of [18F]AFA in rat hypothalamus after citalopram treatment; n=3; format: functional, tissue-based; details: tested as the 18F-labelled form; outline: as §2
[38] = species on record: Rattus norvegicus; assay: Regional uptake of [18F]AFA in hippocampus of rat pretreated with compound GBR-12935; n=3; format: functional, organism-based; details: tested as the 18F-labelled form; outline: as §3
[39] = target: Sodium-dependent serotonin transporter (Homo sapiens, UniProt P31645); assay: In vitro displacement of [3H]paroxetine from human serotonin transporter expressed in HEK293 cells; format: cell-based
[40] = species on record: Rattus norvegicus; assay: Regional uptake of [18F]AFA in cerebellum of rat pretreated with compound citalopram; n=3; format: functional, organism-based; details: tested as the 18F-labelled form; outline: as §3
[41] = species on record: Rattus norvegicus; assay: Regional uptake of [18F]AFA in frontal cortex of rat pretreated with compound citalopram; n=3; format: functional, organism-based; details: tested as the 18F-labelled form; outline: as §3
[42] = target: Sodium-dependent serotonin transporter (Rattus norvegicus) (UniProt P31652); assay: Specific binding of [18F]AFA in rat hippocampus after GBR-12935 treatment; n=3; format: functional, tissue-based; details: tested as the 18F-labelled form; outline: as §2
[43] = species on record: Rattus norvegicus; assay: Regional uptake of [18F]AFA in hypothalamus of rat pretreated with compound citalopram; n=3; format: functional, organism-based; details: tested as the 18F-labelled form; outline: as §3
[44] = target: Sodium-dependent serotonin transporter (Rattus norvegicus) (UniProt P31652); assay: Specific binding in rat hypothalamus at 60 min postinjection in vivo; format: functional, organism-based; details: tested as the 18F-labelled form; outline: as §1
[45] = species on record: Rattus norvegicus; assay: Regional uptake of [18F]AFA in cerebellum of rat pretreated with compound GBR-12935; n=3; format: functional, organism-based; details: tested as the 18F-labelled form; outline: as §3
[46] = species on record: Rattus norvegicus; assay: Regional uptake of [18F]AFA in hippocampus of rat pretreated with compound nisoxetine; n=3; format: functional, organism-based; details: tested as the 18F-labelled form; outline: as §3
[47] = species on record: Rattus norvegicus; assay: Regional uptake of [18F]-AFA in hypothalamus of rat pretreated with compound nisoxetine; n=3; format: functional, organism-based; details: tested as the 18F-labelled form; outline: as §3
[48] = target: Sodium-dependent serotonin transporter (Rattus norvegicus) (UniProt P31652); assay: Specific binding in rat hypothalamus at 30 min postinjection in vivo; format: functional, organism-based; details: tested as the 18F-labelled form; outline: as §1
[49] = species on record: Rattus norvegicus; assay: Regional uptake of [18F]AFA in blood of rat pretreated with compound 7e; n=3; format: functional, organism-based; details: tested as the 18F-labelled form

Sequence of Sodium-dependent serotonin transporter (Rattus norvegicus) (P31652 whole entry): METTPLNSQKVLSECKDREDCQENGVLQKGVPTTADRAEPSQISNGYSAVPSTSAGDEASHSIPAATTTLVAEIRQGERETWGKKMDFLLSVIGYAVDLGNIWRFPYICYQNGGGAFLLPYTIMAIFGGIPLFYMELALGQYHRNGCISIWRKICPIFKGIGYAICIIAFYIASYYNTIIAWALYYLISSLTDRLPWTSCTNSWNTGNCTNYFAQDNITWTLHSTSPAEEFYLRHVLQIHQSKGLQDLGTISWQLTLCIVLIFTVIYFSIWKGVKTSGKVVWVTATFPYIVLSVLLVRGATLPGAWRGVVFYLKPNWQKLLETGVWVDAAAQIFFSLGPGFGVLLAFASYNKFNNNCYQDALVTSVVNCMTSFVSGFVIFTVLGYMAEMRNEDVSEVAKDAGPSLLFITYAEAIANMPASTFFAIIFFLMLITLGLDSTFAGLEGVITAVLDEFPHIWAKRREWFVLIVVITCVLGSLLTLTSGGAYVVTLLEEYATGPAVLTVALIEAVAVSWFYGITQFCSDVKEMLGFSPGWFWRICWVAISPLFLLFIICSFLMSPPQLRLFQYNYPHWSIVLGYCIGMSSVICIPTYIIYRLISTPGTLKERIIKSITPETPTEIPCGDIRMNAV
Sequence of Sodium-dependent serotonin transporter (P31645 whole entry): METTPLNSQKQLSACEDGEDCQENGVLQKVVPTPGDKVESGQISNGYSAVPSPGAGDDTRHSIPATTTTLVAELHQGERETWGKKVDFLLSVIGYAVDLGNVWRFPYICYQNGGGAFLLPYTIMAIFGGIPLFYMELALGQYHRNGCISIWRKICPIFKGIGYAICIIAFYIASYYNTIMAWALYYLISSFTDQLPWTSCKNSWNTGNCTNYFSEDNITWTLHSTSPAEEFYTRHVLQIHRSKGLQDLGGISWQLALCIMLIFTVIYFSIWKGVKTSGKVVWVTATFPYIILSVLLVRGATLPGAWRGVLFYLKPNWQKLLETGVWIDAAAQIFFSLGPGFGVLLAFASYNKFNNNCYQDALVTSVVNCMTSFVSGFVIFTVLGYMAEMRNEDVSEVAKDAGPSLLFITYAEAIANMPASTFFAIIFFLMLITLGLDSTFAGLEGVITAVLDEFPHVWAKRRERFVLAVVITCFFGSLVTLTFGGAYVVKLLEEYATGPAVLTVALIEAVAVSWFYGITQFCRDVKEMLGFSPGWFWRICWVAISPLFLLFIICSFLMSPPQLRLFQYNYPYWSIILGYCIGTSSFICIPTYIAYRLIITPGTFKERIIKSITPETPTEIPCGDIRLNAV

## CN(C)Cc1ccccc1Sc1ccc(CCF)cc1N
[1]
  Specific binding: 0.96 %ID/g
[2]
  Specific binding (dimensionless ratio): 4.36
[3]
  Specific binding: 3.85 %ID/g
[4]
  Specific binding: 2.1 %ID/g
[5]
  Specific binding: 2.62 %ID/g
[6]
  Uptake: 0.06 %ID/g
[7]
  Specific binding: 0.54 %ID/g
[8]
  Uptake: 0.09 %ID/g
[9]
  Specific binding: 1.98 %ID/g
[10]
  Uptake: 0.19 %ID/g
[11]
  Uptake: 0.09 %ID/g
[12]
  Uptake: 0.11 %ID/g
[13]
  Uptake: 0.06 %ID/g
[14]
  Uptake: 0.21 %ID/g
[15]
  Specific binding: 0.31 %ID/g
[16]
  Specific binding: 4 %ID/g
[17]
  Specific binding: 0.89 %ID/g
[18]
  Specific binding: 3.56 %ID/g
[19]
  Specific binding (dimensionless ratio): 4.5
[20]
  Specific binding: 1.82 %ID/g
[21]
  Uptake: 0.07 %ID/g
[22]
  Uptake: 0.29 %ID/g
[23]
  Uptake: 0.08 %ID/g
[24]
  Specific binding: 0.5 %ID/g
[25]
  Uptake: 0.32 %ID/g
[26]
  Uptake: 0.07 %ID/g
[27]
  Specific binding: 1.63 %ID/g
[28]
  Uptake: 0.1 %ID/g
[29]
  Uptake: 0.17 %ID/g
[30]
  Uptake: 0.2 %ID/g
[31]
  Specific binding: 3.38 %ID/g
[32]
  Uptake: 0.15 %ID/g
[33]
  Uptake: 0.25 %ID/g
[34]
  Uptake: 0.14 %ID/g
[35]
  Uptake: 0.11 %ID/g
[36]
  Uptake: 0.11 %ID/g
[37]
  Specific binding: 1 %ID/g
[38]
  Uptake: 0.18 %ID/g
[39]
  Ki: 1.83 nM
[40]
  Uptake: 0.06 %ID/g
[41]
  Uptake: 0.08 %ID/g
[42]
  Specific binding: 2.18 %ID/g
[43]
  Uptake: 0.12 %ID/g
[44]
  Specific binding: 3.35 %ID/g
[45]
  Uptake: 0.06 %ID/g
[46]
  Uptake: 0.17 %ID/g
[47]
  Uptake: 0.33 %ID/g
[48]
  Specific binding: 2.22 %ID/g
[49]
  Uptake: 0.06 %ID/g
